For assay [1], the species on record is Cavia porcellus. The settings on record: 10 nM.
The species entered for assay [2] is Cavia porcellus. Briefly: Inhibition of CaCl2-induced contraction in potassium-depolarized guinea pig ileal smooth muscle at 10 uM. In kind it is functional. The gist of the method:
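Guinea-pig ileum segments (2.5 cm) in high-K+ (45 mM KCl), Ca-free Krebs at 37 °C, gassed 95% O2/5% CO2, 1.5 g resting tension, isometric recording. CaCl2 raised bath Ca to 2.5 mM to give a sustained contracture. Compound at 1×10^-5 M in 0.5% DMSO/water added once contraction stabilised. Nifedipine 1×10^-8 M was the positive control. Mean ± SEM, n = animals.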

Assay [3] can be described thus: Inhibition of CaCl2-induced contraction in potassium depolarized-guinea pig ileal smooth muscle. The class given is functional, Cavia porcellus.

As a reminder, the inhibition is the percentage by which the read-out fell short of the control. Higher therefore signals a response far below the control. Consider `COC(=O)C1=C(C)NC(C)=C(C(=O)OC)C1c1ccccc1[N+](=O)[O-]`, for which, in assay [1], the inhibition is 48.1%.

For the compound `C=CCN(C1=CC(=O)c2ccccc21)C1CCc2ccccc21` (racemic), the inhibition in assay [2] is 20.9%. For the compound `CC(=O)N(C1=CC(=O)c2ccccc21)C1CCc2ccccc21` (racemic), the inhibition in assay [2] turned out to be 18.3%.

Regarding `O=C1C=C(NC2CCc3ccccc32)c2ccccc21` (racemic), the inhibition in assay [2] amounted to 30%. Broadly, the EC50 is the concentration at which the effect is half-maximal. Read a low EC50 as a more potent agent. As for `Cc1c(O)c2c(c(C)c1CCO)C(=O)C(C)(C)C2` [ONITIN], in assay [3], the EC50 is 100 µM. On the same count and under the same terms, to `Cc1c(O)c2c(c(C)c1CCO)C(=O)C(C)(O)C2` (stereo unspecified) [ONITISIN] belongs 2000 µM.

Source of the values: ChEMBL document CHEMBL1144674, “Synthesis and pharmacological activity of aminoindanone dimers and related compounds” (Bioorg Med Chem, 2008).
